This passage reports Ki, MCC and inhibition results from ChEMBL document CHEMBL1137559, “Rational design of 5'-thiourea-substituted alpha-thymidine analogues as thymidine monophosphate kinase inhibitors capable of inhibiting mycobacterial growth” (J Med Chem, 2007).

In one data set the target is T1, Thymidylate kinase (Mycobacterium tuberculosis, UniProt P9WKE1).
T1 sequence (P9WKE1 whole entry): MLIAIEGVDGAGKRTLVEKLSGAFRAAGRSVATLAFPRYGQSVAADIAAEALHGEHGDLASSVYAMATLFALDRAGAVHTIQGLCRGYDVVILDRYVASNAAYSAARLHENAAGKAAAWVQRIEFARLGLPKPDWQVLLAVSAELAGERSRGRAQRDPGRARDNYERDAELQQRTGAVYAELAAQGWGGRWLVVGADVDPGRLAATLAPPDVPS
Nature of the data set: Inhibition of Mycobacterium tuberculosis TMPK expressed in Escherichia coli by spectrophotometric assay. The essentials:
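Recombinant mycobacterial and human TMPK, both expressed in E. coli, run in an NADH-coupled assay (pyruvate kinase, lactate dehydrogenase, nucleoside diphosphate kinase, 2 units each) read at 334 nm. ATP 0.5 mM and dTMP 0.05 mM held constant; analogues 0.01–2 mM; Ki determined for each enzyme.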

The nature of data set [1]: Inhibition of human TMPK expressed in Escherichia coli by spectrophotometric assay.
Data set [2] is described as follows: Cytotoxicity against Vero cells at 100 uM after 3 days. Conditions: chlorocebus sabaeus. The data set is classed as cell-based. The essentials:
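Confluent Vero monolayers given serial compound dilutions; incubated 3 days at 37°C, humidified CO2 atmosphere; cultures inspected microscopically for altered morphology. MCC = concentration causing microscopic alteration of mock-infected cultures at day 3.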

For data set [3], the system named is Mycobacterium tuberculosis. The data set is described as follows: Growth inhibition of Mycobacterium tuberculosis H37Rv at 6.25 ug/mL by MABA assay. The class given is functional. The method in brief: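 Single-concentration screen in BACTEC 12B medium using the Microplate Alamar Blue Assay; percent inhibition recorded.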
On the technique in general: The colour change of resazurin is a common sign of viable cells or microbes.

Each structure is given as a SMILES string.

What is called Ki is the dissociation constant of the complex between target and ligand, obtained from inhibition or displacement. A high value points to lower affinity. On to `Cc1cn([C@@H]2C[C@H](O)[C@@H](CNC(=S)NCCc3ccccc3)O2)c(=O)[nH]c1=O`, for which the Ki on Thymidylate kinase is 3.8 µM; in data set [1] it was above 800 µM. Further, the MCC at 72 h, up to 100 µM in data set [2] was above 100 µM.
For orientation: inhibition means the drop in the measured response relative to a control, in per cent. Molecule `Cc1cn([C@@H]2C[C@H](O)[C@@H](CNC(=S)Nc3ccc(Cl)c(Cl)c3)O2)c(=O)[nH]c1=O` registered an inhibition at 6.25 µg/mL in data set [3] of 38%. Besides, the Ki at Thymidylate kinase is 1 µM; in data set [1], 274 µM. Moreover, in data set [2], the MCC at 72 h, up to 100 µM was above 100 µM.
`Cc1cn([C@@H]2C[C@H](O)[C@@H](CNC(=S)Nc3ccc(N4CCOCC4)cc3)O2)c(=O)[nH]c1=O` showed a Ki at Thymidylate kinase of 19.2 µM.
`Cc1cn([C@@H]2C[C@H](O)[C@@H](CNC(=S)NC34CC5CC(CC(C5)C3)C4)O2)c(=O)[nH]c1=O` registered a Ki at Thymidylate kinase of 15 µM. The same molecule gave an MCC at 72 h, up to 100 µM in data set [2] above 100 µM.
As for `Cc1cn([C@@H]2C[C@H](O)[C@@H](CNC(=O)c3ccccc3)O2)c(=O)[nH]c1=O`, the Ki on Thymidylate kinase was 35 µM.
Turning to `Cc1cn(COCCNC(=S)Nc2ccccc2)c(=O)[nH]c1=O`, on Thymidylate kinase, the affinity, expressed as Ki, was 260 µM. This molecule showed an MCC at 72 h, up to 100 µM in data set [2] above 100 µM.
Take `Cc1cn([C@@H]2C[C@H](O)[C@@H](CN=[N+]=[N-])O2)c(=O)[nH]c1=O`: on Thymidylate kinase, the Ki was 26.5 µM.
As to `Cc1cn([C@H]2C[C@H](CNC(=S)Nc3ccc(Cl)cc3)[C@@H](CO)O2)c(=O)[nH]c1=O`, the affinity at Thymidylate kinase corresponds to a Ki of 21 µM. In addition, the MCC at 72 h, up to 100 µM in data set [2] is above 100 µM.
Taken in the same sequence, the figures for `COc1ccc(NC(=S)NC[C@H]2C[C@H](n3cc(C)c(=O)[nH]c3=O)O[C@@H]2CO)cc1` were 46 µM and above 100 µM.
On the same counts, the results for `Cc1cn([C@H]2C[C@H](CNC(=S)Nc3ccc(Cl)c(Cl)c3)[C@@H](CO)O2)c(=O)[nH]c1=O` are 7.2 µM and above 100 µM.
On the same counts, the results for `Cc1cn([C@H]2C[C@H](CNC(=S)Nc3ccc(OCc4ccccc4)cc3)[C@@H](CO)O2)c(=O)[nH]c1=O` are 12 µM and above 100 µM.
As to `Cc1cn([C@@H]2C[C@H](O)[C@@H](CNC(=S)NC(=O)c3ccccc3)O2)c(=O)[nH]c1=O`, at Thymidylate kinase, the affinity corresponds to a Ki of 7.2 µM.
Same read-out and setting: with `Cc1cn([C@@H]2C[C@H](O)[C@@H](CNC(=S)NCc3ccccc3)O2)c(=O)[nH]c1=O` the figure was 5.4 µM.
In data set [3], `Cc1cn([C@@H]2CC[C@@H](CNC(=S)Nc3ccc(Cl)c(C(F)(F)F)c3)O2)c(=O)[nH]c1=O` had an inhibition at 6.25 µg/mL of 34%. Besides, the values for the Ki (on Thymidylate kinase; in data set [1]) were 2.3 µM and above 500 µM, respectively.
On the same counts, the results for `Cc1cn([C@@H]2C[C@H](O)[C@@H](CNC(=O)Nc3ccc(Cl)c(Cl)c3)O2)c(=O)[nH]c1=O` are 41%, 1.1 µM and 116 µM.
Turning to `Cc1cn([C@@H]2C[C@@H](CNC(=O)NC[C@H]3C[C@H](n4cc(C)c(=O)[nH]c4=O)O[C@@H]3CO)[C@H](CO)O2)c(=O)[nH]c1=O`, the Ki was 37 µM at Thymidylate kinase and above 1000 µM in data set [1].
In the case of `Cc1cn([C@@H]2C[C@H](O)[C@@H](CNC(=O)Nc3ccc(Cl)c(C(F)(F)F)c3)O2)c(=O)[nH]c1=O`, in data set [3], the inhibition at 6.25 µg/mL turned out to be 49%. For the same molecule, the Ki was found to be 1.9 µM on Thymidylate kinase and 166 µM in data set [1].
`Cc1cn([C@H]2C[C@H](CNC(=S)Nc3ccccc3)[C@@H](CO)O2)c(=O)[nH]c1=O` returned a Ki on Thymidylate kinase of 69 µM.
For `Cc1cn([C@@H]2C[C@H](O)[C@@H](CNC(=S)Nc3ccc(Cl)c(C(F)(F)F)c3)O2)c(=O)[nH]c1=O`, in data set [3], 6.25 µg/mL produced 39% inhibition. Further, the Ki on Thymidylate kinase is 0.6 µM; in data set [1] it was 362 µM. In addition, the MCC at 72 h, up to 100 µM in data set [2] was above 100 µM.
`COc1ccc(NC(=S)NC[C@H]2O[C@H](n3cc(C)c(=O)[nH]c3=O)C[C@@H]2O)cc1` gave a Ki at Thymidylate kinase of 10 µM.
Regarding `Cc1cn([C@@H]2C[C@H](O)[C@@H](CNC(=S)NCc3ccc(Cl)c(C(F)(F)F)c3)O2)c(=O)[nH]c1=O`, the figures for the Ki (at Thymidylate kinase; in data set [1]) were 2.6 µM and 50 µM, respectively. Besides, the MCC at 72 h, up to 100 µM in data set [2] is above 100 µM.
In data set [3], `Cc1cn([C@@H]2C=C[C@@H](CNC(=S)Nc3ccc(Cl)c(C(F)(F)F)c3)O2)c(=O)[nH]c1=O` had an inhibition at 6.25 µg/mL of 55%. Moreover, the Ki at Thymidylate kinase was found to be 3.8 µM; in data set [1], 190 µM.
For the molecule `Cc1cn([C@@H]2C[C@H](O)[C@@H](CNC(=S)Nc3ccccc3)O2)c(=O)[nH]c1=O`, the Ki on Thymidylate kinase was 16 µM. The molecule further displayed an MCC at 72 h, up to 100 µM in data set [2] above 100 µM.
In turn, `Cc1ccc(NC(=S)NC[C@H]2O[C@H](n3cc(C)c(=O)[nH]c3=O)C[C@@H]2O)cc1` showed a Ki at Thymidylate kinase of 7.8 µM.
`Cc1ccc(NC(=S)NC[C@H]2C[C@H](n3cc(C)c(=O)[nH]c3=O)O[C@@H]2CO)cc1` came in with a Ki on Thymidylate kinase of 36 µM. This molecule had an MCC at 72 h, up to 100 µM in data set [2] above 100 µM.
Consider `Cc1cn([C@@H]2C[C@H](O)[C@@H](CNC(=S)NCCc3ccc(Cl)c(Cl)c3)O2)c(=O)[nH]c1=O`, for which the Ki was found to be 2.2 µM on Thymidylate kinase and 79 µM in data set [1]. This molecule came in with an MCC at 72 h, up to 100 µM in data set [2] above 100 µM.
`Cc1cn([C@@H]2C[C@H](O)[C@@H](CNC(=S)Nc3ccc4c(c3)C(=O)OC43c4ccc(O)cc4Oc4cc(O)ccc43)O2)c(=O)[nH]c1=O`: the Ki at Thymidylate kinase was found to be 5.4 µM.
For `Cc1cn(COCCNC(=S)Nc2ccc(Cl)c(C(F)(F)F)c2)c(=O)[nH]c1=O`, the inhibition at 6.25 µg/mL in data set [3] is 34%. The molecule further returned a Ki at Thymidylate kinase of 37 µM. The MCC at 72 h, up to 100 µM in data set [2] was 100 µM.
On to `Cc1cn([C@@H]2C[C@H](O)[C@@H](CNC(=S)NC(c3ccccc3)c3ccccc3)O2)c(=O)[nH]c1=O`, for which the Ki on Thymidylate kinase is 4.9 µM; in data set [1], above 500 µM. In data set [2], the MCC at 72 h, up to 100 µM was above 100 µM.
`Cc1cn([C@@H]2C[C@H](O)[C@@H](CN)O2)c(=O)[nH]c1=O`: the Ki at Thymidylate kinase is 16 µM.
On to `Cc1cn([C@H]2C[C@H](CNC(=S)Nc3ccc(Cl)c(C(F)(F)F)c3)[C@@H](CO)O2)c(=O)[nH]c1=O`, for which the Ki on Thymidylate kinase was 5 µM; in data set [1] it was above 1000 µM. The MCC at 72 h, up to 100 µM in data set [2] is above 100 µM.
For the molecule `Cc1cn([C@@H]2C[C@H](O)[C@@H](CNC(=S)Nc3ccc(Cl)cc3)O2)c(=O)[nH]c1=O`, the results for the Ki (on Thymidylate kinase; in data set [1]) were 3.2 µM and above 1000 µM, respectively.
